Assay results reported in ChEMBL document CHEMBL1641466, “Structure based evolution of a novel series of positive modulators of the AMPA receptor” (Bioorg Med Chem Lett, 2011).
Values after ≈ are worked out from the molar mass of the structure shown.

Assays:
Glutamate receptor 2 = Glutamate receptor 2 (Homo sapiens, UniProt P42262); assay: Modulatory activity at GluA2 receptor LBD
[1] = Solubility of the compound; assay type: physicochemical
[2] = Intrinsic clearance in rat microsomes assessed per mg of protein; assay type: ADME, Microsome
[3] = Intrinsic clearance in human microsomes assessed per mg of protein; assay type: ADME, Microsome
[4] = Permeability from apical to basolateral side of human Caco2 cells; assay type: ADME, cell-based; conditions: Caco-2, read-out: permeability
[5] = Permeability from basolateral to apical side of human Caco2 cells; assay type: ADME, cell-based; conditions: Caco-2, read-out: permeability
[6] = Plasma concentration in Wistar rat at 1 mg/kg, iv and 5 mg/kg, po; assay type: ADME, organism-based
[7] = Half life in Wistar rat at 1 mg/kg, iv and 5 mg/kg, po; assay type: ADME, organism-based; conditions: in vivo
How it was run: (§1)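 Wistar BRL rats; pharmacokinetics from 1 mg/kg i.v. and 5 mg/kg p.o. dosing; plasma clearance, half-life and oral bioavailability (F%) derived.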

[8] = Bioavailability in Wistar rat at 1 mg/kg, iv and 5 mg/kg, po; assay type: ADME, organism-based; conditions: in vivo; how it was run: as §1
[9] = Half life in Wistar rat at 2 mg/kg, iv and 10 mg/kg, po; assay type: ADME, organism-based; conditions: in vivo
Hepatocyte = assay: Metabolic stability in rat hepatocytes assessed per cells; assay type: ADME, cell-based
[10] = Clearance in Wistar rat at 2 mg/kg, iv and 10 mg/kg, po; assay type: ADME, organism-based; conditions: in vivo
[11] = Volume of distribution at steady state in Wistar rat at 2 mg/kg, iv and 10 mg/kg, po; assay type: ADME, organism-based; conditions: in vivo, read-out: Vdss
[12] = Bioavailability in Wistar rat at 2 mg/kg, iv and 10 mg/kg, po; assay type: ADME, organism-based; conditions: in vivo
[13] = Cmax in Wistar rat cerebrospinal fluid at 2 mg/kg, ip; assay type: ADME, organism-based; design: dose 2 mg/kg, route intraperitoneal
How it was run: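 Wistar BRL rats dosed 2 mg/kg i.p.; drug concentration measured in CSF to gauge CNS exposure, Cmax reported.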

Chain of Glutamate receptor 2 (P42262 whole entry, the tested form may be a part): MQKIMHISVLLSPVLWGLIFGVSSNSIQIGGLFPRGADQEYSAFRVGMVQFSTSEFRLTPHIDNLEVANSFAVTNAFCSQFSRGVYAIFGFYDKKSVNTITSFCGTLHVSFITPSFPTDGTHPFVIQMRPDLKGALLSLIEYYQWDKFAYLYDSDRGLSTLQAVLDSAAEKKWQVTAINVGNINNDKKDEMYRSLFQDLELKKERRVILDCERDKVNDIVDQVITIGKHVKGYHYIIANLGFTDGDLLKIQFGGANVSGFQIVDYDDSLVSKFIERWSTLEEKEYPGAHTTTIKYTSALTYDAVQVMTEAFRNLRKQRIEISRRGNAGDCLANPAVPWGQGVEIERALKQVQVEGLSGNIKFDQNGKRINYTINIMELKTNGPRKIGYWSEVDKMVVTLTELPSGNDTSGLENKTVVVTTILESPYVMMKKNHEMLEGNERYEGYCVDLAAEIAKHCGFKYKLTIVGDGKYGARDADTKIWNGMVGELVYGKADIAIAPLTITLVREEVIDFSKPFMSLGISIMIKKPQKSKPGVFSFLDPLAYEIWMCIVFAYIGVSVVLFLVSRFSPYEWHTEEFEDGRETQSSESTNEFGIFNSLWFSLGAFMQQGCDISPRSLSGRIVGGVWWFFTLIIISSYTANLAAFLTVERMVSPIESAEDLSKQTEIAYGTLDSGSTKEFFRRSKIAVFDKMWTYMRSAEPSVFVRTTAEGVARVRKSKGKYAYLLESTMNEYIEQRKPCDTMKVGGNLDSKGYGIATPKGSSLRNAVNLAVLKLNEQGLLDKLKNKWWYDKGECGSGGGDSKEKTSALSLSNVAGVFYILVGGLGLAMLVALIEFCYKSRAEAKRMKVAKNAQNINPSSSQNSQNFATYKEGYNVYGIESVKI

Row | Compound | EC50 (Glutamate receptor 2) | also measured
1 | CC(C)S(=O)(=O)N[C@H]1Cc2ccc(Cn3ncc(CO)c3C(F)(F)F)cc2C1 | 3980 nM | 
2 | NC(=O)c1c(NC(=O)Cn2cc(CO)c(C(F)(F)F)n2)sc2c1CCCC2 | 398 nM | solubility [1]: 20 µg/mL (≈ 49.7 µM)
3 | CC(C)S(=O)(=O)N[C@H]1Cc2ccc(Cn3nc(C(F)(F)F)c4c3CCCC4)cc2C1 | 1260 nM | 
4 | CC(C)S(=O)(=O)N[C@H]1Cc2ccc(Cn3nc(C(F)(F)F)c4c3CCNC4)cc2C1 | 1580 nM | 
5 | CC(C)S(=O)(=O)N[C@H]1Cc2ccc(Cc3ccc(C(F)(F)F)o3)cc2C1 | 1000 nM | 
6 | CC(C)S(=O)(=O)N[C@H]1Cc2ccc(Cn3nc(C(F)(F)F)cc3C(F)(F)F)cc2C1 | 100 nM | solubility [1]: < 1 µg/mL
7 | CC(C)S(=O)(=O)NC[C@H](C)c1ccc(-n2cc(CO)c(C(F)(F)F)n2)cc1 |  | microsomal CLint [2]: < 12 µL/min/mg; microsomal CLint [3]: < 12 µL/min/mg; Papp A→B [4]: 20.6 ×10⁻⁶ cm/s; Papp B→A [5]: 28.7 ×10⁻⁶ cm/s; clearance [6]: 49.7 mL/min/kg; half-life [7]: 1 h; bioavailability [8]: 3.2%
8 | CC(C)S(=O)(=O)N[C@H]1Cc2ccc(Cn3cc(CO)c(C(F)(F)F)c3)cc2C1 | 794 nM | 
9 | O=S(=O)(N[C@@H]1Cc2ccc(Cn3cc(CO)c(C(F)(F)F)n3)cc2C1)C1CC1 | 2510 nM | 
10 | CCn1nc(C(F)(F)F)cc1Cc1ccc2c(c1)C[C@@H](NS(=O)(=O)C(C)C)C2 | 1260 nM | 
11 | CCNCc1cn(CC(=O)Nc2sc3c(c2C(N)=O)CCCC3)nc1C(F)(F)F | 794 nM | half-life [9]: 1.1 h
12 | CC(C)S(=O)(=O)N[C@H]1Cc2ccc(Cn3cc(CF)c(C(F)(F)F)n3)cc2C1 | 1260 nM | 
13 | CC(C)S(=O)(=O)N[C@H]1Cc2ccc(Cn3cc(CCO)c(C(F)(F)F)n3)cc2C1 | 1260 nM | 
14 | CC(C)S(=O)(=O)NC1Cc2ccc(-n3cc(CO)c(C(F)(F)F)n3)cc2C1 (racemic) | > 31600 nM | 

Continued, in another order:

Row | EC50 (Glutamate receptor 2) | Compound | also measured
15 | 2000 nM | COc1ccccc1S(=O)(=O)NC1CCc2cc(Cn3cc(CO)c(C(F)(F)F)n3)ccc21 (stereo not given) | 
16 | 100 nM | CC(C)S(=O)(=O)NC1CCc2cc(Cn3cc(CO)c(C(F)(F)F)n3)ccc21 (stereo not given) | 
17 | 501 nM | CC(C)S(=O)(=O)N[C@H]1Cc2ccc(Cn3cc(CO)c(C(F)(F)F)n3)cc2C1 | microsomal CLint [2]: 31 µL/min/mg; microsomal CLint [3]: 23 µL/min/mg; Papp A→B [4]: 12.8 ×10⁻⁶ cm/s; Papp B→A [5]: 29 ×10⁻⁶ cm/s
18 | 1000 nM | CN(C)S(=O)(=O)N[C@@H]1Cc2ccc(Cn3cc(CO)c(C(F)(F)F)n3)cc2C1 | 
19 | 7940 nM | CS(=O)(=O)N[C@H]1Cc2ccc(Cn3cc(CO)c(C(F)(F)F)n3)cc2C1 | 
20 | 5010 nM | O=S(=O)(N[C@H]1Cc2ccc(Cn3cc(CO)c(C(F)(F)F)n3)cc2C1)C(F)(F)F | 
21 | 501 nM | CS(=O)(=O)NC1CCc2cc(Cn3cc(CO)c(C(F)(F)F)n3)ccc21 (stereo not given) | 
22 | 158 nM | O=S(=O)(NC1CCc2cc(Cn3cc(CO)c(C(F)(F)F)n3)ccc21)C1CC1 (stereo not given) | 
23 | 1260 nM | Cn1cc(S(=O)(=O)NC2CCc3cc(Cn4cc(CO)c(C(F)(F)F)n4)ccc32)c(C(F)(F)F)n1 (stereo not given) | 
24 | 398 nM | CCS(=O)(=O)N[C@H]1Cc2ccc(Cn3cc(CO)c(C(F)(F)F)n3)cc2C1 | 
25 | 398 nM | CC(C)S(=O)(=O)N[C@@H]1Cc2ccc(Cn3cc(CO)c(C(F)(F)F)n3)cc2C1 | 
26 | 2510 nM | O=S(=O)(N[C@@H]1Cc2ccc(Cn3cc(CO)c(C(F)(F)F)n3)cc2C1)C(F)(F)F | solubility [1]: 84 µg/mL (≈ 189 µM); clearance [2]: < 12 µL/min/mg; clearance [3]: < 12 µL/min/mg; Stability (Hepatocyte): < 6 µL/min; Papp A→B [4]: 16.9 ×10⁻⁶ cm/s; Papp B→A [5]: 26.4 ×10⁻⁶ cm/s; clearance [10]: 1.9 mL/min/kg; Vd [11]: 1 L/kg; half-life [9]: 7.4 h; bioavailability [12]: 100%; Cmax [13]: 120 nM
